The values that follow come from ChEMBL document CHEMBL1125117, “Substituted 1,3-dihydro-2H-pyrrolo[2,3-b]pyridin-2-ones as potential antiinflammatory agents” (1990).

Experiment [1] concerns Rattus norvegicus. Put plainly: In vivo effect on prostaglandin and leukotriene mediated production in rat pleural cavity was assessed by the inhibition of cell influx in 5-lipoxygenase/ cyclooxygenase at dose 1.0 mg/kg. The class given is functional. An outline of the steps:
(§1)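 Rat reversed passive Arthus pleurisy, oral dosing 1 h before challenge. BSA given iv (5 mg), then rabbit anti-BSA IgG intrapleurally 30 min later. At 4 h, exudate was collected into indomethacin/NDGA and its volume recorded. Neutrophils were counted by Coulter counter. TXB2 and LTE4 in ethanol-extracted supernatant were measured by RIA with tritiated recovery spikes. Reported as % inhibition versus control.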

In experiment [2] the test system is Rattus norvegicus. Put plainly: In vivo antiinflammatory activity against edema formation in the noninjected(secondary) paw of the rat (after edema stimulation) at dose 2.0 mg/kg. Format: functional.
The subject of experiment [3] is Rattus norvegicus. Description: In vivo antiinflammatory activity against edema formation in the noninjected(secondary) paw of the rat (before edema stimulation) at dose 2.0 mg/kg. Format: functional. An outline of the steps: (§2)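 Adjuvant arthritis in rats, prophylactic regimen. Oral dosing began 1 h before challenge and continued for 21 consecutive days. Heat-killed M. tuberculosis in paraffin oil (6 mg/mL), 0.1 mL injected into the left hind paw, with methylcellulose-treated controls. Both hind paw volumes measured by plethysmograph on day 21. Reported as % change relative to control.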

Experiment [4] has as its system Rattus norvegicus. Description: In vivo effect on prostaglandin and leukotriene mediated production in rat pleural cavity was assessed by the inhibition of fluid volume in 5-lipoxygenase/ cyclooxygenase at dose 1.0 mg/kg. Format: functional. An outline of the steps: as §1
For experiment [5], the system named is Rattus norvegicus. Description: In vivo inhibitory activity against cells in reverse passive Arthus reaction (RPAR) assay at dose 25 mg/kg in the pleural cavity of rats. Format: functional. In short, it runs like this:
(§3)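 Male rats, five per group, dosed orally 1 h before iv BSA antigen (5 mg). Rabbit anti-BSA IgG (0.5 mg) given intrapleurally 30 min later. At 4 h, pleural exudate volume was measured and neutrophils counted (Coulter) after saline-EDTA lavage. Reported as % reduction in cells and fluid relative to control.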

The subject of experiment [6] is Rattus norvegicus. Put plainly: In vivo effect on prostaglandin and leukotriene mediated production in rat pleural cavity was assessed by the inhibition of cell influx in 5-lipoxygenase/ cyclooxygenase at dose 25 mg/kg. Format: functional. In short, it runs like this: as §1
In experiment [7] the test system is Rattus norvegicus. Put plainly: In vivo antiinflammatory activity against edema formation in the injected(primary) paw of the rat(before edema stimulation) at dose 25 mg/kg. Format: functional. In short, it runs like this:
as §2

The target of experiment [8] is Cyclooxygenase (Homo sapiens) (UniProt P35354+P23219). Description: In vitro inhibitory activity against Prostaglandin G/H synthase in human platelets. To be noted: concentration not given here. Details: concentration or dose not given beside the values. In short, it runs like this:
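Human platelets (2×10^5/mL) in HEPES buffer with 0.5 mM EGTA and 1.5 mM CaCl2, incubated 4 min with compound in DMSO vehicle. Then given [14C]arachidonic acid and A23187 ionophore for 5 min and stopped with methanol. HHT was measured by reverse-phase HPLC. Reported as % inhibition of HHT versus vehicle, at 15 μM.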

In experiment [9] the test system is Rattus norvegicus. Description: In vivo antiinflammatory activity against edema formation in the noninjected(secondary) paw of the rat (before edema stimulation) at dose 25 mg/kg. The class given is functional. An outline of the steps:
as §2

For experiment [10], the target named is T1, Polyunsaturated fatty acid 5-lipoxygenase (Homo sapiens) (UniProt P09917).
T1 sequence (whole entry): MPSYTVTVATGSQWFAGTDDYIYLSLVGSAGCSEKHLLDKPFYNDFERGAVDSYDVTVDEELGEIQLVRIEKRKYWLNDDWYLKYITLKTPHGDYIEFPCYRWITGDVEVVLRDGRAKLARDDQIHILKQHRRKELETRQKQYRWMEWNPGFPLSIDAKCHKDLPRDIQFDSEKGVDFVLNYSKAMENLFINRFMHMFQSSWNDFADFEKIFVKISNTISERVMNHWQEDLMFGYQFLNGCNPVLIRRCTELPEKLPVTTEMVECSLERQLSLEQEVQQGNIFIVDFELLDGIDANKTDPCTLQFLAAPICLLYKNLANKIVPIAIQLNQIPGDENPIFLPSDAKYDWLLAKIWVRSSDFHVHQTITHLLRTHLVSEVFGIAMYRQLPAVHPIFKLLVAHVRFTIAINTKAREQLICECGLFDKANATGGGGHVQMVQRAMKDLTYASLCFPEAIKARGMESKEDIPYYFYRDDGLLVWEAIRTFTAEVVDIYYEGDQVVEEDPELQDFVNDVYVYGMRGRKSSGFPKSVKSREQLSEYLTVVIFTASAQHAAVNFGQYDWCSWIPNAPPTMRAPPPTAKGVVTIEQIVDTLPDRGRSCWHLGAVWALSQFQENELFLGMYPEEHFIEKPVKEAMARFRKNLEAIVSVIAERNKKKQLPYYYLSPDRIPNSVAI
Put plainly: In vitro inhibitory activity against 5-lipoxygenase in human polymorphonuclear (PMN) cells. The settings on record: concentration not given here. In short, it runs like this:
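Human PMN neutrophils (2×10^7 cells/mL) in HEPES buffer with 1 mM CaCl2, preincubated 4 min with test compound in DMSO vehicle. Then stimulated with [14C]arachidonic acid plus calcium ionophore A23187 for 5 min and stopped with methanol. 5-HETE was quantitated by HPLC. Reported as % inhibition versus vehicle, tested at 15 μM.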

Experiment [11] has as its system Rattus norvegicus. Description: In vivo effect on prostaglandin and leukotriene mediated production in rat pleural cavity was assessed by the inhibition of TxB2 in 5-lipoxygenase/ cyclooxygenase at dose 25 mg/kg.
Experiment [12] relates to Rattus norvegicus. Put plainly: In vivo effect on prostaglandin and leukotriene mediated production in rat pleural cavity was assessed by the inhibition of fluid volume in 5-lipoxygenase/ cyclooxygenase at dose 25 mg/kg. The class given is functional. The settings on record: for inhibition in vivo at 25 mg/kg: Rattus norvegicus, Pleural cavity. In short, it runs like this: as §1

For experiment [13], the system named is Rattus norvegicus. Description: In vivo inhibitory activity against fluid in reverse passive Arthus reaction (RPAR) assay at dose 25 mg/kg in the pleural cavity of rats. Format: functional. In short, it runs like this: as §3
Experiment [14] concerns Rattus norvegicus. Put plainly: In vivo effect on prostaglandin and leukotriene mediated production in rat pleural cavity was assessed by the inhibition of LTE4 in 5-lipoxygenase/ cyclooxygenase at dose 25 mg/kg. The class given is functional. An outline of the steps: as §1
Experiment [15] has as its system Rattus norvegicus. Description: In vivo effect on prostaglandin and leukotriene mediated production in rat pleural cavity was assessed by the inhibition of TXB2 in 5-lipoxygenase/ cyclooxygenase at dose 40 mg/kg. The class given is functional. In short, it runs like this:
as §1

The subject of experiment [16] is Rattus norvegicus. Put plainly: In vivo effect on prostaglandin and leukotriene mediated production in rat pleural cavity was assessed by the inhibition of fluid volume in 5-lipoxygenase/ cyclooxygenase at dose 40 mg/kg. The class given is functional. An outline of the steps:
as §1

In experiment [17] the test system is Rattus norvegicus. Put plainly: In vivo effect on prostaglandin and leukotriene mediated production in rat pleural cavity was assessed by the inhibition of LTE4 in 5-lipoxygenase/ cyclooxygenase at dose 40 mg/kg.
Experiment [18] concerns Rattus norvegicus. Description: In vivo effect on prostaglandin and leukotriene mediated production in rat pleural cavity was assessed by the inhibition of cell influx in 5-lipoxygenase/ cyclooxygenase at dose 40 mg/kg. Format: functional. An outline of the steps: as §1
Experiment [19] deals with Rattus norvegicus. Put plainly: In vivo effect on prostaglandin and leukotriene mediated production in rat pleural cavity was assessed by the inhibition of cell influx in 5-lipoxygenase/ cyclooxygenase at dose 20 mg/kg. Format: functional. In short, it runs like this:
as §1

Experiment [20] deals with Rattus norvegicus. Put plainly: In vivo effect on prostaglandin and leukotriene mediated production in rat pleural cavity was assessed by the inhibition of LTE4 in 5-lipoxygenase/ cyclooxygenase at dose 20 mg/kg.
For experiment [21], the system named is Rattus norvegicus. Description: In vivo effect on prostaglandin and leukotriene mediated production in rat pleural cavity was assessed by the inhibition of fluid volume in 5-lipoxygenase/ cyclooxygenase at dose 20 mg/kg. Format: functional. In short, it runs like this: as §1
Experiment [22] concerns Rattus norvegicus. Put plainly: In vivo effect on prostaglandin and leukotriene mediated production in rat pleural cavity was assessed by the inhibition of TXB2 in 5-lipoxygenase/ cyclooxygenase at dose 20 mg/kg. Format: functional. An outline of the steps:
as §1

For experiment [23], the system named is Rattus norvegicus. Description: In vivo antiinflammatory activity against edema formation in the noninjected(secondary) paw of the rat (after edema stimulation) at dose 25 mg/kg. The class given is functional. In short, it runs like this: (§4)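 Adjuvant arthritis in rats, therapeutic regimen. Heat-killed M. tuberculosis in paraffin oil (6 mg/mL), 0.1 mL injected into the left hind paw. Lesion allowed to develop 7 days before the first oral dose, with methylcellulose-treated controls. Paw volumes measured by plethysmograph, final reading on day 21. Reported as % change in paw volume relative to control.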

In experiment [24] the test system is Rattus norvegicus. Put plainly: In vivo antiinflammatory activity against edema formation in the injected(primary) paw of the rat(after edema stimulation) at dose 25 mg/kg. Format: functional. In short, it runs like this: as §4
Experiment [25] has as its system Rattus norvegicus. Description: In vivo effect on prostaglandin and leukotriene mediated production in rat pleural cavity was assessed by the inhibition of TXB2 in 5-lipoxygenase/ cyclooxygenase at dose 25 mg/kg. Format: functional. In short, it runs like this:
as §1

One may read the inhibition in vivo as the share of the control response that was lost under treatment. For the compound `COc1ccc2c(c1)c(CC(=O)O)c(C)n2C(=O)c1ccc(Cl)cc1` [INDOMETHACIN], the inhibition in vivo at 1 mg/kg with Rattus norvegicus [1] was determined as 48%; with Rattus norvegicus [4], 24%. The inhibition in vivo at 2 mg/kg worked out at 88% with Rattus norvegicus [2] and 70% with Rattus norvegicus [3].

For orientation: ED50 means the midpoint of the dose-response relation. A word on the inhibition: it is the percentage by which the read-out fell short of the control. As for `CC(C)(C(=O)[O-])c1cccnc1Nc1ccc(Cl)cc1.[Na+]`, the median effective dose (ED50) is 11.3 mg/kg in the experiment with Rattus norvegicus [5] and 9.6 mg/kg with Rattus norvegicus [13]. Besides, the inhibition in vivo at 25 mg/kg with Rattus norvegicus [6] was 62%; in the experiment with Rattus norvegicus [7] it was 14%; in the experiment with Rattus norvegicus [9], 34%; in the experiment with Rattus norvegicus [12] it was 71%; with Rattus norvegicus [14], 76%. The inhibition in experiment [8] was determined as 28%; in experiment [10], 0%. In the experiment on Rattus norvegicus [11], this compound returned a TxB2 inhibition of 81%.

In the case of `CC1(C)C(=O)N(c2ccccc2)c2ncccc21`, the median effective dose (ED50) came out at 21.9 mg/kg in the experiment with Rattus norvegicus [5] and 35.1 mg/kg in the experiment with Rattus norvegicus [13]. In addition, the inhibition in vivo at 40 mg/kg with Rattus norvegicus [15] turned out to be 54%; in the experiment with Rattus norvegicus [16], 60%; with Rattus norvegicus [18], 70%. Moreover, the inhibition in vivo at 25 mg/kg in the experiment with Rattus norvegicus [7] was 0%; with Rattus norvegicus [9], 24%. Besides, the inhibition in [8] and in experiment [10] was 0% throughout. In the experiment on Rattus norvegicus [17], this compound yielded an LTE4 inhibition of 54%.

Turning to `CC1(C)C(=O)N(c2ccc(F)cc2)c2ncccc21`, the median effective dose (ED50) with Rattus norvegicus [5] came to 4.5 mg/kg; with Rattus norvegicus [13] it was 29.5 mg/kg. The inhibition in vivo at 25 mg/kg in the experiment on Rattus norvegicus [7] came out at 0%; in the experiment with Rattus norvegicus [9], 48%. In addition, the values for the inhibition in vivo at 20 mg/kg in the experiment with Rattus norvegicus [19], in the experiment on Rattus norvegicus [21] and in the experiment on Rattus norvegicus [22] were 70%, 43% and 53%, respectively. Further, the figures for the inhibition in experiment [8] and in [10] were 0% and 2%, respectively. Besides, in the experiment on Rattus norvegicus [20], the LTE4 inhibition is 36%.

What is called Inhibition is the change of the read-out against control, counted positive when it falls. Turning to `CC1(C)C(=O)N(c2ccc(Cl)cc2)c2ncccc21`, the results for the 50% effective dose (ED50) with Rattus norvegicus [5] and in the experiment on Rattus norvegicus [13] were 4.5 mg/kg and 27.9 mg/kg, respectively. For the same compound, the inhibition in vivo at 25 mg/kg with Rattus norvegicus [23] came to 54%; with Rattus norvegicus [24], 31%; in the experiment with Rattus norvegicus [6] it was 73%; with Rattus norvegicus [7], 13%; with Rattus norvegicus [9], 65%; in the experiment on Rattus norvegicus [12] it was 83%. The inhibition in vivo at 25 mg/kg with Rattus norvegicus [25] came to 78%. The inhibition in [8] worked out at 47%; in [10], 13%. Moreover, the Inhibition with Rattus norvegicus [12] (25 mg/kg) was 83%.
